Measured values taken from ChEMBL document CHEMBL1131090, “Discovery of N-[2-[5-[Amino(imino)methyl]-2-hydroxyphenoxy]-3, 5-difluoro-6-[3-(4, 5-dihydro-1-methyl-1H-imidazol-2-yl)phenoxy]pyridin-4-yl]-N-methylgl y cine (ZK-807834): a potent, selective, and orally active inhibitor of the blood coagulation enzyme factor Xa” (J Med Chem, 1998).

Experiments:
Prothrombin = Prothrombin (Homo sapiens, UniProt P00734); assay: Inhibitory potency was measured against human thrombin
How it was run: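 Purified human thrombin (16 nM final) was assayed chromogenically with S-2302 (300 μM final) in 50 mM Tris-HCl pH 7.5, 150 mM NaCl, 2.5 mM CaCl2, 0.1% PEG 6000 at room temperature. Varying inhibitor concentrations were tested at a substrate level equal to Km, assuming a competitive mechanism, to derive Ki.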

Serine protease 1 = biological target: T1, Serine protease 1 (Bos taurus, UniProt P00760); assay: Inhibitory potency was measured against bovine trypsin.
T1 sequence (P00760 whole entry): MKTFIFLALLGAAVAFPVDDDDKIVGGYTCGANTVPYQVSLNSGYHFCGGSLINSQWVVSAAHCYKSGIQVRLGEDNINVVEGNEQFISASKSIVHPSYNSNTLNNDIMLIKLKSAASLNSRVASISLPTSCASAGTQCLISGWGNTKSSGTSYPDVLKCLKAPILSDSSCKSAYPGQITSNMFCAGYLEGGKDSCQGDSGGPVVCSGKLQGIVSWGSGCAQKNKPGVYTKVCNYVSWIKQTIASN

[1] = Prothrombin time concentration to give a 2-fold extension activity against pooled lyophilized human plasma.; format: functional
How it was run: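 Prothrombin time was measured in pooled lyophilized human plasma with Thromboplastin IS on an automated coagulation analyzer. The value is the inhibitor concentration that doubles PT.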

[2] = Inhibitor plasma concentration was measured in dogs on 10 mg/kg oral dosing after 2 hr administration; uM; format: ADME, organism-based, Canis lupus familiaris; set-up: dose 10 mg/kg, route oral; details: dog
How it was run: (§1)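 Conscious beagles (10–16 kg) were given 10 mg/kg by oral gavage as homogeneous solutions in aqueous acid (n = 3). Plasma inhibitor concentrations were measured at the stated times by an ex vivo FXa inhibition activity assay. For ester/acid pairs, the value is the total ester plus acid concentration.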

[3] = Inhibitor plasma concentration was measured in dogs on 10 mg/kg oral dosing after 1 hr administration; uM; format: ADME, organism-based, Canis lupus familiaris; set-up: dose 10 mg/kg, route oral; details: dog; how it was run: as §1
Coagulation factor X = Coagulation factor X (Homo sapiens, UniProt P00742); assay: Inhibitory potency was measured against human coagulation factor X
Coagulation factor X, sequence (P00742 41-179 limits assumed): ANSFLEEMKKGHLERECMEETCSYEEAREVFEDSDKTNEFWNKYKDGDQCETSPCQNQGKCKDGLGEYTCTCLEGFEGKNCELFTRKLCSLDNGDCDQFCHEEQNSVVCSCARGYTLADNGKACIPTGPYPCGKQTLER
Coagulation factor X, sequence (P00742 235-488 limits assumed): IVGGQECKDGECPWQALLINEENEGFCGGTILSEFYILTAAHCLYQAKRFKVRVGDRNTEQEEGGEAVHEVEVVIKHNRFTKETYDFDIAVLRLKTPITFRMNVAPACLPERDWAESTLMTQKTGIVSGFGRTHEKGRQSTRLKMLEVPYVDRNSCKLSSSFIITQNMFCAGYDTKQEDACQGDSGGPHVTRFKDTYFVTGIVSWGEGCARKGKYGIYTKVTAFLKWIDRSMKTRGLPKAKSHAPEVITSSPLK

[4] = plasma concentration was measured against the Nonhuman primates (baboon) using FXa inhibition assay after 2 hr; uM; format: ADME, organism-based, Papio
How it was run: (§2)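 Baboons received a 10 mg/kg oral dose in 1.5% carboxymethylcellulose plus 1% Tween 80 via nasogastric tube (2–4 animals per compound). Plasma inhibitor concentration was determined at the stated times by FXa inhibition assay.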

[5] = plasma concentration was measured against the Nonhuman primates (baboon) using FXa inhibition assay after 3 hr; uM; format: ADME, organism-based, Papio; how it was run: as §2
[6] = plasma concentration was measured against the Nonhuman primates (baboon) using FXa inhibition assay after 1 hr; uM; format: ADME, organism-based, Papio; how it was run: as §2
[7] = Inhibitor plasma concentration was measured in dogs on 10 mg/kg oral dosing after 4 hr administration; uM; format: ADME, organism-based, Canis lupus familiaris; set-up: dose 10 mg/kg, route oral; details: dog; how it was run: as §1
[8] = plasma concentration was measured against the Nonhuman primates (baboon) using FXa inhibition assay after 6 h; uM; format: ADME, organism-based, Papio; how it was run: as §2
[9] = plasma concentration was measured against the Nonhuman primates (baboon) using FXa inhibition assay after 4 hr; uM; format: ADME, organism-based, Papio; how it was run: as §2
[10] = plasma concentration was measured against the Nonhuman primates (cynomolgus monkey) using HPLC after 1 hr; uM
[11] = plasma concentration was measured against the Nonhuman primates (cynomolgus monkey) using HPLC after 2 hr; uM
[12] = plasma concentration was measured against the Nonhuman primates (cynomolgus monkey) using HPLC after 4 hr; uM
[13] = plasma concentration was measured against the Nonhuman primates (cynomolgus monkey) using HPLC after 3 hr; uM

Row | Structure (SMILES) | Ki (Prothrombin) [nM] | Ki (Serine protease 1) [nM] | Ki (Coagulation factor X) [nM] | other results
1 | COc1ccc(C(=N)N)cc1Oc1nc(Oc2cccc(C(=O)N(C)C)c2)c(F)c(C)c1F | > 5000 | 4300 | 740 | –
2 | CCOC(=O)[C@@H]1C[C@@H](Oc2c(F)c(Oc3cccc(C4=NCCN4C)c3)nc(Oc3cc(C(=N)N)ccc3O)c2F)CN1 | 140 | 330 | 0.43 | concentration at 2 h [4]: 300 nM; concentration at 3 h [5]: 600 nM; concentration at 1 h [6]: 200 nM; PT extension [1]: 300 nM; concentration at 2 h [2]: 3400 nM; concentration at 4 h [7]: 2600 nM; concentration at 1 h [3]: 3500 nM; concentration at 6 h [8]: 300 nM; concentration at 4 h [9]: 500 nM
3 | CN1CCN=C1c1cccc(Oc2nc(Oc3cc(C(=N)N)ccc3O)c(F)c(OC3CCN(CC(=O)O)CC3)c2F)c1 | 125 | 330 | 0.24 | concentration at 3 h [5]: 100 nM; concentration at 1 h [6]: 100 nM; concentration at 1 h [10]: 100 nM; PT extension [1]: 220 nM; concentration at 2 h [2]: 3800 nM; concentration at 4 h [7]: 1200 nM; concentration at 1 h [3]: 5500 nM; concentration at 6 h [8]: 700 nM; concentration at 4 h [9]: 200 nM
4 | CCOC(=O)[C@@H]1C[C@@H](Oc2c(F)c(Oc3cccc(C(=O)N(C)C)c3)nc(Oc3cc(C(=N)N)ccc3O)c2F)CN1 | 280 | 740 | 0.71 | PT extension [1]: 1400 nM; concentration at 2 h [2]: 200 nM; concentration at 4 h [7]: 100 nM; concentration at 1 h [3]: 300 nM
5 | CCOC(=O)CN(C)c1c(F)c(Oc2cccc(C3=NCCN3C)c2)nc(Oc2cc(C(=N)N)ccc2O)c1F | 630 | 240 | 0.26 | PT extension [1]: 630 nM; concentration at 2 h [2]: 200 nM; concentration at 4 h [7]: 100 nM; concentration at 1 h [3]: 200 nM
6 | N=C(N)c1cccc(Oc2nc(Oc3cccc(C(=N)N)c3)c(F)cc2F)c1 | 37000 | 1200 | 24 | –
7 | N=C(N)c1cccc(Oc2nc(Oc3cccc(C(=N)N)c3)c(Cl)cc2Cl)c1 | > 5000 | 2100 | 130 | –
8 | Cc1c(F)c(Oc2cccc(C(=N)N)c2)nc(Oc2cccc(C(=N)N)c2)c1F | 22000 | 810 | 13 | –
9 | N=C(N)c1cccc(Oc2cccc(Oc3cccc(C(=N)N)c3)n2)c1 | 14000 | 1100 | 53 | –
10 | Cc1c(F)c(Oc2cccc(C(=O)N(C)C)c2)nc(Oc2cc(C(=N)N)ccc2N)c1F | 2300 | 550 | 14 | –
11 | Cc1c(F)c(Oc2cccc(C(=N)N)c2)nc(Oc2cccc(C(N)=O)c2)c1F | > 5000 | > 5000 | 280 | –
12 | Cc1c(F)c(Oc2ccccc2)nc(Oc2cccc(C(=N)N)c2)c1F | > 5000 | – | > 5000 | –
13 | Cc1c(F)c(Oc2cccc(C(=N)N)c2)nc(Oc2cccc(N(C)C)c2)c1F | 2600 | 1900 | 160 | –

Continued, in another order:

Row | Ki (Prothrombin) [nM] | Ki (Serine protease 1) [nM] | Ki (Coagulation factor X) [nM] | Structure (SMILES) | other results
14 | 192 | 770 | 0.65 | CN(C)C(=O)c1cccc(Oc2nc(Oc3cc(C(=N)N)ccc3O)c(F)c(OC3CCN(CC(=O)O)CC3)c2F)c1 | PT extension [1]: 850 nM; concentration at 2 h [2]: 100 nM; concentration at 1 h [3]: 300 nM
15 | 550 | 2800 | 400 | N=C(N)c1ccc(Oc2cccc(Oc3ccc(C(=N)N)cc3)n2)cc1 | –
16 | 180 | 660 | 9 | Cn1ccnc1-c1cccc(Oc2cc(C(=O)O)cc(Oc3cc(C(=N)N)ccc3O)n2)c1 | –
17 | 1400 | 1200 | 26 | N=C(N)c1ccc(O)c(Oc2cc(C(=O)O)cc(Oc3cccc(-n4ccnc4)c3)n2)c1 | –
18 | 22000 | – | 640 | Cc1c(F)c(Oc2cccc(CN(C)C)c2)nc(Oc2cccc(C(=N)N)c2)c1F | –
19 | > 5000 | 1400 | 85 | N=C(N)c1ccc(O)c(Oc2cc(C(=O)O)cc(Oc3cccc(C4=NCCN4)c3)n2)c1 | –
20 | 1200 | 1900 | 130 | N=C(N)c1ccc(Oc2cccc(Oc3cccc(C(=N)N)c3)n2)cc1 | –
21 | 190 | 300 | 0.31 | CCOC(=O)CN1CCC(Oc2c(F)c(Oc3cccc(C4=NCCN4C)c3)nc(Oc3cc(C(=N)N)ccc3O)c2F)CC1 | PT extension [1]: 240 nM; concentration at 2 h [2]: 300 nM; concentration at 4 h [7]: 200 nM; concentration at 1 h [3]: 300 nM
22 | 250 | 310 | 0.33 | CN1CCN=C1c1cccc(Oc2nc(Oc3cc(C(=N)N)ccc3O)c(F)c(O[C@H]3CN[C@H](C(=O)O)C3)c2F)c1 | PT extension [1]: 670 nM; concentration at 2 h [2]: 2200 nM; concentration at 4 h [7]: 800 nM; concentration at 1 h [3]: 3200 nM
23 | 1100 | 1100 | – | Cc1c(F)c(Oc2cccc(C(=O)N(C)C)c2)nc(Oc2cc(C(=N)N)ccc2O)c1F | –
24 | 27000 | 570 | 59 | N=C(N)c1cccc(Oc2cc(C(=O)O)cc(Oc3cccc(C(=N)N)c3)n2)c1 | –
25 | 1400 | 2700 | 620 | N=C(N)c1ccc(Oc2nc(Oc3ccc(C(=N)N)cc3)c(Cl)cc2Cl)cc1 | –
26 | – | 33 | 0.66 | N=C(N)c1ccc(/C=C2/CCCC/C(=C/c3ccc(C(=N)N)cc3)C2=O)cc1 | –
27 | 15000 | 2700 | 80 | Cc1c(F)c(Oc2cccc(C(=N)N)c2)nc(Oc2cccc(C(=O)N(C)C)c2)c1F | –
28 | 4500 | 1100 | 0.41 | CN(C)C(=O)c1cccc(Oc2nc(Oc3cc(C(=N)N)ccc3O)c(F)c(N(C)CC(=O)O)c2F)c1 | PT extension [1]: 1000 nM; concentration at 2 h [2]: 400 nM; concentration at 1 h [3]: 300 nM
29 | 1100 | 300 | 3.9 | CN(C)C(=O)c1cccc(Oc2cc(C(=O)O)cc(Oc3cc(C(=N)N)ccc3O)n2)c1 | –
30 | – | – | 1300 | CNC(=O)c1cccc(Oc2nc(Oc3cccc(C(=N)N)c3)c(F)c(C)c2F)c1 | –
31 | 810 | 220 | 2.4 | CN1CCN=C1c1cccc(Oc2cc(C(=O)O)cc(Oc3cc(C(=N)N)ccc3O)n2)c1 | –
32 | 2000 | 280 | – | CN1CCN=C1c1cccc(Oc2nc(Oc3cc(C(=N)N)ccc3O)c(F)c(N(C)CC(=O)O)c2F)c1 [FIDEXABAN] | concentration at 2 h [11]: 500 nM; concentration at 2 h [4]: 600 nM; concentration at 3 h [5]: 900 nM; concentration at 1 h [6]: 300 nM; concentration at 1 h [10]: 200 nM; PT extension [1]: 230 nM; concentration at 4 h [12]: 1200 nM; concentration at 2 h [2]: 2100 nM; concentration at 4 h [7]: 700 nM; concentration at 1 h [3]: 3000 nM; concentration at 6 h [8]: 1000 nM; concentration at 4 h [9]: 1100 nM; concentration at 3 h [13]: 700 nM
